Experimental data reported in ChEMBL document CHEMBL1142063, “Synthesis of omeprazole analogues and evaluation of these as potential inhibitors of the multidrug efflux pump NorA of Staphylococcus aureus” (2007).

Experiments:
Staphylococcus aureus [1] = assay: Increase in 5 ug moxifloxacin antibacterial activity against Staphylococcus aureus SA1199B mutant overexpressing NorA at 128 ug/ml by disk diffusion method; format: functional
In short: (§1)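 Agar diffusion on Mueller-Hinton agar (adjusted to 20 μg/ml Ca²⁺ and 10 μg/ml Mg²⁺), used plain or with the efflux inhibitor incorporated at the stated concentration. Disks were 5 μg for the fluoroquinolones and 30 μg for chloramphenicol. Plates were incubated overnight at 37°C, and inhibition zone diameters were measured. Values are means of at least three independent experiments.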

Staphylococcus aureus [2] = assay: Increase in 5 ug ciprofloxacin antibacterial activity against Staphylococcus aureus SA1199B mutant overexpressing NorA at 128 ug/ml by disk diffusion method; format: functional; in short: as §1
Staphylococcus aureus [3] = assay: Increase in 2 ug/ml Norfloxacin antibacterial activity against wild type Staphylococcus aureus SA1199 at 128 ug/ml by checker board method; format: functional
Staphylococcus aureus [4] = assay: Increase in 30 ug chloramphenicol antibacterial activity against Staphylococcus aureus SA1199B mutant overexpressing NorA at 128 ug/ml by disk diffusion method; format: functional; in short: as §1
Staphylococcus aureus [5] = assay: Increase in 64 ug/ml Norfloxacin antibacterial activity against Staphylococcus aureus SA1199B mutant overexpressing NorA at 128 ug/ml by checker board method; format: functional
Staphylococcus aureus [6] = assay: Increase in 5 ug Norfloxacin antibacterial activity against Staphylococcus aureus SA1199B mutant overexpressing NorA at 128 ug/ml by disk diffusion method; format: functional; in short: as §1
Staphylococcus aureus [7] = assay: Increase in 5 ug ofloxacin antibacterial activity against Staphylococcus aureus SA1199B mutant overexpressing NorA at 128 ug/ml by disk diffusion method; format: functional; in short: as §1
Staphylococcus aureus [8] = assay: Increase in 5 ug sparfloxacin antibacterial activity against Staphylococcus aureus SA1199B mutant overexpressing NorA at 128 ug/ml by disk diffusion method; format: functional; in short: as §1
Staphylococcus aureus [9] = assay: Increase in 5 ug levofloxacin antibacterial activity against Staphylococcus aureus SA1199B mutant overexpressing NorA at 128 ug/ml by disk diffusion method; format: functional; in short: as §1
Staphylococcus aureus [10] = assay: Antibacterial activity against Staphylococcus aureus; format: functional
In short: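 Tube broth dilution MIC against SA-1199 and NorA-overproducing SA-1199B in Mueller-Hinton broth with 20 μg/ml Ca²⁺ and 10 μg/ml Mg²⁺. Inoculum was a 4–5 h 37°C culture diluted 1/10 (≈10⁶ CFU/ml). Compound range was 512 to 1 μg/ml, dissolved in DMSO (final ≤4%).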

Staphylococcus aureus [11] = assay: Increase in 16 ug/ml Norfloxacin accumulation in Staphylococcus aureus SA1199B mutant overexpressing NorA measured per mg of cell protein at 128 ug/ml after 5 mins; format: functional, organism-based
In short: (§2)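 SA-1199B was grown to mid-exponential phase in MH broth (4–5 h, 37°C, shaken), then washed and resuspended in 50 mM sodium phosphate, pH 7.0. Cells got norfloxacin at one-quarter MIC, alone or with inhibitor at 128 μg/ml. At 5–20 min, cells were spun through silicone-paraffin oil into orthophosphoric acid. Norfloxacin was measured by HPLC fluorescence (ex 240/[…]) as ng/mg BCA protein. Means of triplicate experiments.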

Staphylococcus aureus [12] = assay: Increase in 16 ug/ml Norfloxacin accumulation in wild type Staphylococcus aureus SA1199 at 128 ug/ml after 20 mins; format: functional
In short: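 Mid-exponential SA-1199 cells were washed and resuspended in 50 mM sodium phosphate, pH 7.0. They were exposed at time zero to norfloxacin at one-quarter MIC, alone or with EPI at 128 μg/ml. At 5–20 min, cells were spun through silicone-paraffin oil into orthophosphoric acid. Lysate norfloxacin was measured by C18 HPLC with fluorescence detection (ex 240, em 280 nm) and normalized to BCA protein (ng/mg). Triplicate experiments, mean reported.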

Staphylococcus aureus [13] = assay: Increase in 16 ug/ml Norfloxacin accumulation in Staphylococcus aureus SA1199B mutant overexpressing NorA at 128 ug/ml after 20 mins; format: functional; in short: as §2
Staphylococcus aureus [14] = assay: Increase in 16 ug/ml Norfloxacin accumulation in Staphylococcus aureus SA1199B mutant overexpressing NorA measured per milligram of cell protein at 128 ug/ml after 20 mins; format: functional, organism-based; in short: as §2
Staphylococcus aureus [15] = assay: Antibacterial activity against Staphylococcus aureus SA1199B overexpressing NorA at 5 ug by disk diffusion method; format: functional; settings: read-out: IZ; in short: as §1

Row | SMILES | inhibition zone (IZ) (Staphylococcus aureus [1]) | inhibition zone (IZ) (Staphylococcus aureus [2]) | MIC (Staphylococcus aureus [3]) | inhibition zone (IZ) (Staphylococcus aureus [4]) | MIC (Staphylococcus aureus [5]) | inhibition zone (IZ) (Staphylococcus aureus [6]) | inhibition zone (IZ) (Staphylococcus aureus [7]) | inhibition zone (IZ) (Staphylococcus aureus [8]) | inhibition zone (IZ) (Staphylococcus aureus [9]) | MIC (Staphylococcus aureus [10]) | Drug uptake (Staphylococcus aureus [11]) | Activity (Staphylococcus aureus [12]) | Activity (Staphylococcus aureus [13]) | Drug uptake (Staphylococcus aureus [14]) | zone of inhibition at 5 µg/disc (Staphylococcus aureus [15])
1 | COc1ccc2c(c1)nc([S+]([O-])Cc1nc3ccccc3n3cccc13)c1cccn12 (centres undefined) | 27 mm | 17 mm | 2 µg/mL | 25 mm | 32 µg/mL | 6 mm | 19 mm | 27 mm | 22 mm | > 512 µg/mL |  |  |  |  | 
2 | [O-][S+](Cc1nc2ccccc2n2cccc12)c1nc2ccccc2[nH]1 (centres undefined) | 28 mm | 19 mm | 1 µg/mL | 25 mm | 16 µg/mL | 10 mm | 23 mm | 28 mm | 24 mm | > 512 µg/mL | 270 ng/mg | 10% | 40% | 400 ng/mg | 
3 | CCn1cc(C(=O)O)c(=O)c2cc(F)c(N3CCNCC3)cc21 [NORFLOXACIN] |  |  |  |  |  |  |  |  |  |  |  |  |  |  | 27 mm
4 | Cn1ccnc1[S+]([O-])Cc1nc2ccccc2n2cccc12 (centres undefined) | 27 mm | 14 mm | 2 µg/mL | 25 mm | 32 µg/mL | 6 mm | 19 mm | 27 mm | 22 mm | > 512 µg/mL |  |  |  |  | 
5 | COc1ccc2[nH]c([S+]([O-])Cc3nc4cc(OC)ccc4n4cccc34)nc2c1 (centres undefined) | 28 mm | 24 mm | 1 µg/mL | 27 mm | 8 µg/mL | 16 mm | 25 mm | 29 mm | 24 mm | > 512 µg/mL | 270 ng/mg | 10% | 40% | 400 ng/mg | 
6 | [O-][S+](Cc1nc2ccccc2n2cccc12)c1ccccn1 (centres undefined) | 27 mm | 17 mm | 2 µg/mL | 25 mm | 32 µg/mL | 6 mm | 20 mm | 27 mm | 22 mm | > 512 µg/mL |  |  |  |  | 
7 | COc1ccc2[nH]c([S+]([O-])Cc3nc4ccccc4n4cccc34)nc2c1 (centres undefined) | 28 mm | 24 mm | 1 µg/mL | 26 mm | 8 µg/mL | 15 mm | 25 mm | 27 mm | 24 mm | > 512 µg/mL | 270 ng/mg | 10% | 40% | 400 ng/mg | 
8 | [O-][S+](Cc1nc2ccccc2n2cccc12)c1ncc[nH]1 (centres undefined) | 27 mm | 15 mm | 2 µg/mL | 25 mm | 32 µg/mL | 6 mm | 19 mm | 27 mm | 22 mm | > 512 µg/mL |  |  |  |  | 
9 | COc1ccc2[nH]c([S+]([O-])Cc3nc4ccc(Cl)cc4n4cccc34)nc2c1 (centres undefined) | 27 mm | 19 mm | 1 µg/mL | 25 mm | 16 µg/mL | 10 mm | 21 mm | 27 mm | 23 mm | > 512 µg/mL | 270 ng/mg | 10% | 40% | 400 ng/mg | 
10 | Cn1c([S+]([O-])Cc2nc3ccccc3n3cccc23)nc2ccccc21 (centres undefined) | 27 mm | 15 mm | 2 µg/mL | 25 mm | 32 µg/mL | 6 mm | 20 mm | 27 mm | 23 mm | > 512 µg/mL |  |  |  |  | 
11 | CC1COc2c(N3CCN(C)CC3)c(F)cc3c(=O)c(C(=O)O)cn1c23 (centres undefined) [OFLOXACIN] |  |  |  |  |  |  |  |  |  |  |  |  |  |  | 27 mm
12 | COc1c(N2C[C@@H]3CCCN[C@@H]3C2)c(F)cc2c(=O)c(C(=O)O)cn(C3CC3)c12 [MOXIFLOXACIN] |  |  |  |  |  |  |  |  |  |  |  |  |  |  | 27 mm
13 | COc1ccc2c(c1)nc(C[S+]([O-])c1nc3ccccc3[nH]1)c1cccn12 (centres undefined) | 28 mm | 22 mm | 1 µg/mL | 26 mm | 8 µg/mL | 13 mm | 25 mm | 28 mm | 24 mm | > 512 µg/mL | 270 ng/mg | 10% | 40% | 400 ng/mg | 
14 | O=C(O)c1cn(C2CC2)c2cc(N3CCNCC3)c(F)cc2c1=O [CIPROFLOXACIN] |  |  |  |  |  |  |  |  |  |  |  |  |  |  | 13 mm
